Source: ChEMBL document CHEMBL1134668, “Hydrazinonaphthalene and azonaphthalene thrombopoietin mimics are nonpeptidyl promoters of megakaryocytopoiesis” (J Med Chem, 2001)

What was measured:
[1] = target: T1, Thrombopoietin receptor (Homo sapiens) (UniProt P40238); test: Thrombopoietin luciferase activity in BAF-3 cells; format: cell-based; settings: BaF3
T1 sequence (whole entry): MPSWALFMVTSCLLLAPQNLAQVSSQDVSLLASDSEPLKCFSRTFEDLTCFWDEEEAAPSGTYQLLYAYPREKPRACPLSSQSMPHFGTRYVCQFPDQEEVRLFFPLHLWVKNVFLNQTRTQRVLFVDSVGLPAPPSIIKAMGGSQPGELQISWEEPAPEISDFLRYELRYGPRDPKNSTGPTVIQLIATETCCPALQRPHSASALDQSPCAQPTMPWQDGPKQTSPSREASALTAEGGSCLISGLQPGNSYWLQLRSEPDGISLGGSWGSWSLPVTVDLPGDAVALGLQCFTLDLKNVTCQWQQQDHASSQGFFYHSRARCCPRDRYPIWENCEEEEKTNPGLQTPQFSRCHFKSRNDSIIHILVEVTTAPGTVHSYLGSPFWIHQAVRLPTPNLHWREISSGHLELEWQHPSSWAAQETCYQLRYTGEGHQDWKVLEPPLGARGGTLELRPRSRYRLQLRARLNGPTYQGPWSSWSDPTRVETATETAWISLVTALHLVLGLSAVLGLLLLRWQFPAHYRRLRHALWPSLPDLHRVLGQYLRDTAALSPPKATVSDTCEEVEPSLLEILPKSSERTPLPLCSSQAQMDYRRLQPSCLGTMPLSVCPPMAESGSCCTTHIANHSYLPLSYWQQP

[2] = target: T2, Thrombopoietin receptor (Homo sapiens, UniProt P40238); test: Effective concentration for thrombopoietin luciferase activity was determined in BAF-3 cells; format: cell-based, BaF3
T2 sequence (P40238 whole entry): T1 sequence (whole entry)

[3] = Compound tested for UT7/TPO cell proliferation activity (%TPO) using proliferation assay.; format: functional, Homo sapiens
Method in brief: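 UT7/TPO cells kept in IMDM/10% FBS/glutamine plus rhTPO, starved overnight without TPO. Cells (0.2 × 10^6/mL) in starving medium incubated with compounds (0.32% DMSO final) or rhTPO, 37 °C, 5% CO2, 72 h. Pellet DNA content read by BrdU kit. Mean value over control as % of maximal-TPO response, duplicates, plotted vs concentration for EC50.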

[4] = Compound tested for CD34+ cell differentiation activity (%TPO) using CD34+ differentiation assay; format: functional, Homo sapiens
Method in brief: (§1)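 Human bone marrow CD34+ cells from light density marrow cells (2 × 10^6 cells/mL) in IMDM with 20% v/v FCS and rhSCF 100 ng/mL, cultured with sample or TPO (maximal 100 ng/mL) for 10 days at 5% CO2 and 4% O2. Stained with FITC-anti-CD41 and FITC-anti-IgG1 isotype control, formaldehyde-fixed, flow cytometry; %CD41 = CD41 positive minus isotype positive.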

[5] = Effective concentration (EC50) required to inhibit CD34 cell differentiation; format: functional; settings: Homo sapiens; method in brief: as §1

| SMILES | Efficacy [1] [%] | EC50 [2] [nM] | Efficacy [3] [%] | Efficacy [4] [%] | EC50 [5] [nM] |
| --- | --- | --- | --- | --- | --- |
| Cc1ccc(O)c(/N=N/c2c(O)cc(S(=O)(=O)O)c3ccccc23)c1 | 28 | 3000 | – | – | – |
| CCOC(=O)c1[nH]n(-c2ccc(C(C)(C)C)cc2)c(=O)c1/N=N/c1c(O)cc(S(=O)(=O)O)c2ccccc12 | 56 | 2000 | – | – | – |
| CC(C)(C)OC(=O)c1[nH]n(-c2ccc(C(C)(C)C)cc2)c(=O)c1/N=N/c1c(O)cc(S(=O)(=O)O)c2ccccc12 | 32 | 200 | – | – | – |
| O=C(O)c1cccc2c(/N=N/c3c(O)cc(S(=O)(=O)O)c4ccccc34)c(O)ccc12 | < 5 | – | – | – | – |
| O=S(=O)(O)c1cc(O)c(/N=N/c2c(O)ccc3cc(O)ccc23)c2ccccc12 | 16 | 2000 | – | – | – |
| Cc1[nH]n(-c2cccc([N+](=O)[O-])c2)c(=O)c1/N=N/c1c(O)cc(S(=O)(=O)O)c2ccccc12 | 28 | 300 | – | – | – |
| Cc1ccc(-n2[nH]c(C)c(/N=N/c3c(O)cc(C(=O)O)c4ccccc34)c2=O)cc1 | 47 | 2000 | – | – | – |
| O=S(=O)(O)c1cc(O)c(/N=N/c2c(O)ccc3ccc(O)cc23)c2ccccc12 | 31 | 2000 | – | – | – |
| Cc1[nH]n(-c2ccccn2)c(=O)c1/N=N/c1c(O)cc(S(=O)(=O)O)c2ccccc12 | 24 | 7000 | – | – | – |
| COc1ccc2ccc(O)c(/N=N/c3c(O)cc(S(=O)(=O)O)c4ccccc34)c2c1 | 85 | 300 | – | – | – |
| Cc1[nH]n(-c2ccc(I)cc2)c(=O)c1/N=N/c1c(O)cc(S(=O)(=O)O)c2ccccc12 | 81 | 300 | 100 | 60 | – |
| Cc1[nH]n(-c2cccc(C(C)(C)C)c2)c(=O)c1/N=N/c1c(O)cc(S(=O)(=O)O)c2ccccc12 | 71 | 70 | – | – | – |
| Cc1[nH]n(-c2ccc(Cl)c(Cl)c2)c(=O)c1/N=N/c1c(O)cc(S(=O)(=O)O)c2ccccc12 | 67 | 200 | 70 | – | – |
| Cc1[nH]n(-c2ccc(S(C)(=O)=O)cc2)c(=O)c1/N=N/c1c(O)cc(S(=O)(=O)O)c2ccccc12 | 18 | 3000 | – | – | – |
| Cc1[nH]n(-c2ccc(C(F)(F)F)cc2)c(=O)c1/N=N/c1c(O)cc(S(=O)(=O)O)c2ccccc12 | 39 | 100 | 100 | – | – |
| Cc1ccc(-n2[nH]cc(/N=N/c3c(O)cc(S(=O)(=O)O)c4ccccc34)c2=O)cc1C | 95 | 100 | – | – | – |
| Cc1[nH]n(-c2ccc(O)cc2)c(=O)c1/N=N/c1c(O)cc(S(=O)(=O)O)c2ccccc12 | < 5 | – | – | – | – |
| Cc1cccc(-n2[nH]c(C)c(/N=N/c3c(O)cc(S(=O)(=O)O)c4ccccc34)c2=O)c1 | 34 | 700 | – | – | – |
| Cc1[nH]n(C(C)(C)C)c(=O)c1/N=N/c1c(O)cc(S(=O)(=O)O)c2ccccc12 | < 5 | – | – | – | – |
| CC(C)(C)c1ccc(-n2[nH]c(C(=O)O)c(/N=N/c3c(O)cc(S(=O)(=O)O)c4ccccc34)c2=O)cc1 | < 5 | – | – | – | – |

| SMILES | Efficacy [1] [%] | EC50 [2] [nM] | Efficacy [3] [%] | Efficacy [4] [%] | EC50 [5] [nM] |
| --- | --- | --- | --- | --- | --- |
| Cc1[nH]n(Cc2ccccc2)c(=O)c1/N=N/c1c(O)cc(S(=O)(=O)O)c2ccccc12 | 32 | > 30000 | – | – | – |
| Cc1[nH]n(-c2ccccc2)c(=O)c1/N=N/c1c(O)cc(C(=O)O)c2ccccc12 | 21 | 5000 | – | – | – |
| Cc1[nH]n(-c2ccc(F)cc2)c(=O)c1/N=N/c1c(O)cc(S(=O)(=O)O)c2ccccc12 | 39 | 500 | – | – | – |
| Cc1ccc(-n2[nH]c(C)c(/N=N/c3c(O)cc(C(=O)O)c4ccccc34)c2=O)cc1C | 24 | 1000 | – | – | – |
| Cc1[nH]n(-c2cc(Cl)c(S(=O)(=O)O)cc2Cl)c(=O)c1/N=N/c1c(O)cc(S(=O)(=O)O)c2ccccc12 | < 5 | – | – | – | – |
| O=S(=O)(O)c1cc(O)c(/N=N/c2ccc3ccccc3c2O)c2ccccc12 | 87 | 70 | – | – | – |
| Cc1[nH]n(-c2ccc(C(=O)O)cc2)c(=O)c1/N=N/c1c(O)cc(S(=O)(=O)O)c2ccccc12 | < 5 | – | – | – | – |
| O=S(=O)(O)c1cc(O)c(NCc2c(O)ccc3ccccc23)c2ccccc12 | < 5 | – | – | – | – |
| O=C(O)c1cc2ccccc2c(/N=N/c2c(O)cc(S(=O)(=O)O)c3ccccc23)c1O | 48 | 10000 | – | – | – |
| Cc1[nH]n(-c2ccc(Cl)cc2)c(=O)c1/N=N/c1c(O)cc(S(=O)(=O)O)c2ccccc12 | 47 | 2000 | 75 | – | – |
| Cc1ccc(-n2[nH]c(C)c(/N=N/c3c(O)cc(S(=O)(=O)O)c4ccccc34)c2=O)cc1C | 100 | 40 | 90 | 100 | 200 |
| Cc1[nH]n(-c2ccccc2)c(=O)c1/N=N/c1c(O)cc(S(=O)(=O)O)c2ccccc12 | 26 | 2000 | – | – | – |
| Cc1[nH]n(-c2ccc(OCc3ccccc3)cc2)c(=O)c1/N=N/c1c(O)cc(S(=O)(=O)O)c2ccccc12 | 34 | 200 | – | – | – |
| Cc1[nH]n(-c2cccc(C(F)(F)F)c2)c(=O)c1/N=N/c1c(O)cc(S(=O)(=O)O)c2ccccc12 | 62 | 40 | – | 95 | 100 |
| O=S(=O)(O)c1ccc(/N=N/c2c(O)ccc3ccccc23)c2ccccc12 | < 5 | – | – | – | – |
| CC(C)(C)c1ccc(-n2[nH]c(N)c(/N=N/c3c(O)cc(S(=O)(=O)O)c4ccccc34)c2=O)cc1 | 87 | 5000 | – | – | – |
| Cc1ccccc1-n1[nH]c(C)c(/N=N/c2c(O)cc(S(=O)(=O)O)c3ccccc23)c1=O | 30 | 10000 | – | – | – |
| Cc1[nH]n(-c2ccc(C(C)C)cc2)c(=O)c1/N=N/c1c(O)cc(S(=O)(=O)O)c2ccccc12 | 100 | 70 | – | – | – |
| O=S(=O)(O)c1cc(O)c(/N=N/c2c(O)c3ccccc3c3ccccc23)c2ccccc12 | 61 | 200 | – | – | – |
| Cc1[nH]n(-c2ccccc2[N+](=O)[O-])c(=O)c1/N=N/c1c(O)cc(S(=O)(=O)O)c2ccccc12 | 19 | 8000 | – | – | – |

| SMILES | Efficacy [1] [%] | EC50 [2] [nM] | Efficacy [3] [%] | Efficacy [4] [%] | EC50 [5] [nM] |
| --- | --- | --- | --- | --- | --- |
| Cc1[nH]n(-c2cc(S(=O)(=O)O)ccc2Cl)c(=O)c1/N=N/c1c(O)cc(S(=O)(=O)O)c2ccccc12 | < 5 | – | – | – | – |
| Cc1ccc(-n2[nH]c(C)c(/N=N/c3c(O)cc(S(=O)(=O)O)c4ccccc34)c2=O)cc1 | 53 | 2000 | 90 | – | – |
| CCNS(=O)(=O)c1cccc(-n2[nH]c(C)c(/N=N/c3c(O)cc(S(=O)(=O)O)c4ccccc34)c2=O)c1 | 25 | 10000 | – | – | – |
| Oc1ccc2ccccc2c1/N=N/c1c(O)ccc2ccccc12 | < 5 | – | – | – | – |
| COc1cc(O)c2ccccc2c1/N=N/c1c(O)cc(S(=O)(=O)O)c2ccccc12 | 19 | 3000 | – | – | – |
| O=C(Nc1c(O)cc(S(=O)(=O)O)c2ccccc12)c1c(O)ccc2ccccc12 | < 5 | – | – | – | – |
| Cc1ccc(-n2[nH]c(C(C)(C)C)c(/N=N/c3c(O)cc(S(=O)(=O)O)c4ccccc34)c2=O)cc1C | 72 | 300 | – | – | – |
| Cc1n[nH]c(O)c1/N=N/c1c(O)cc(S(=O)(=O)O)c2ccccc12 | < 5 | – | – | – | – |
| O=S(=O)(O)c1cc(O)c(/N=C/c2c(O)ccc3ccccc23)c2ccccc12 | < 5 | – | – | – | – |
| Cc1[nH]n(-c2ccc(S(=O)(=O)O)cc2)c(=O)c1/N=N/c1c(O)cc(S(=O)(=O)O)c2ccccc12 | < 5 | – | – | – | – |
| Cc1[nH]n(C)c(=O)c1/N=N/c1c(O)cc(S(=O)(=O)O)c2ccccc12 | < 5 | – | – | – | – |
| CCOc1nn(-c2ccc(C)c(C)c2)c(O)c1/N=N/c1c(O)cc(S(=O)(=O)O)c2ccccc12 | 80 | 600 | – | – | – |
| O=[N+]([O-])c1cc(O)c(/N=N/c2c(O)ccc3ccccc23)c2ccccc12 | < 5 | – | – | – | – |
| Cc1[nH]n(-c2ccccc2Cl)c(=O)c1/N=N/c1c(O)cc(S(=O)(=O)O)c2ccccc12 | 6 | > 30000 | – | – | – |
| Cc1[nH]n(-c2ccc([N+](=O)[O-])cc2)c(=O)c1/N=N/c1c(O)cc(S(=O)(=O)O)c2ccccc12 | 63 | 400 | – | – | – |
| Cc1[nH]n(CCO)c(=O)c1/N=N/c1c(O)cc(S(=O)(=O)O)c2ccccc12 | < 5 | – | – | – | – |
| Cc1ccc(-n2[nH]c(-c3ccccc3)c(/N=N/c3c(O)cc(S(=O)(=O)O)c4ccccc34)c2=O)cc1C | 92 | 900 | – | – | – |
| O=S(=O)(O)c1cc(O)c(/N=N/c2ccc(O)c3ccc(O)cc23)c2ccccc12 | < 5 | – | – | – | – |
| O=S(=O)(O)c1cc(O)c(/N=N/c2c(O)cc(O)c3ccccc23)c2ccccc12 | 16 | 5000 | – | – | – |
| O=S(=O)(O)c1cc(O)c(/N=N/c2c(O)c(O)cc3ccccc23)c2ccccc12 | 26 | 2000 | – | – | – |
